Experimental data reported in the RNAGym collection of RNA variant scans (doi:10.1002/anie.201605470).

B1: Osa-1-4 twister ribozyme (parent)
chain: CCGCCUAACACUGCCAAUGCCGGUCCCAAGCCCGGAUAAAAGUGGAGGGGGCGG

Variants of: B1
Experiment: self-cleavage, relative activity (ratio to wild type); higher = more cleavage; co-transcriptional
Outline: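 In vitro transcription at 37 °C for 2 h allowed the twister ribozyme to cleave itself as it was made. Its 54-nucleotide Oryza sativa template had been synthesised with 97 % wild-type base and 1 % of each other base at the 48 positions downstream of the cleavage site. A template-switching oligonucleotide was used for reverse transcription, followed by PCR amplification and deep sequencing. Whether reads carried upstream sequence set the cleavage status, and relative activity is the fraction cleaved normalised to wild type.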

| Variant | self-cleavage |
| --- | --- |
| A16C C31U | 0.55 |
| C15U G34U | 0.15 |
| C15U G34C | 0.09 |
| C15U G34A | 0.21 |
| C15U C25U | 0.08 |
| C15U C25A | 0.03 |
| C15U C25G | 0.04 |
| A16C A8U | 0.19 |
| A16C A8G | 0.36 |
| A16C A8C | 0.13 |
| C15U U37C | 0.36 |
| C15U U37A | 0.62 |
| C15U U37G | 0.76 |
| A16C A36G | 1.01 |
| A16C A36U | 0.99 |
| A16C A36C | 0.33 |
| A16C G51U | 0.35 |
| A16C G51A | 0.53 |
| A16C G51C | 0.12 |
| C15U | 0.53 |
| A16G C27U | 0.37 |
| A16G C27A | 0.38 |
| A16G C27G | 0.15 |
| A16C C14U | 0.27 |

| Variant | self-cleavage |
| --- | --- |
| A16C C14G | 0.29 |
| A16C C14A | 0.08 |
| C15U C9A | 0.05 |
| C15U C9G | 0.14 |
| C15U C9U | 0.07 |
| A16G A40U | 0.88 |
| A16G A40C | 0.11 |
| A16G A40G | 0.77 |
| A16C G53A | 0.65 |
| A16C G53U | 0.25 |
| A16C G53C | 0.09 |
| A16C U18A | 0.92 |
| A16C U18C | 0.91 |
| A16C U18G | 0.85 |
| A16C C27G | 0.06 |
| A16C C27A | 0.13 |
| A16C C27U | 0.1 |
| C15U U18A | 0.51 |
| C15U U18G | 0.39 |
| C15U U18C | 0.52 |
| A16G A41G | 0.74 |
| A16G A41U | 1.05 |
| A16G A41C | 0.99 |
| C15G U37G | 0.72 |

| Variant | self-cleavage |
| --- | --- |
| C15G U37A | 0.45 |
| C15G U37C | 0.47 |
| A16C G13U | 0.04 |
| A16C G13C | 0.04 |
| A16C G13A | 0.08 |
| A16C G50C | 0.82 |
| A16C G50A | 0.71 |
| A16C G50U | 0.97 |
| A16C C9A | 0.5 |
| A16C C9G | 0.51 |
| A16C C9U | 0.77 |
| C15U G51U | 0.07 |
| C15U G51A | 0.15 |
| C15U G51C | 0.04 |
| A16G A8U | 0.5 |
| A16G A8G | 0.76 |
| A16G A8C | 0.09 |
| A16C A41C | 0.74 |
| A16C A41G | 0.63 |
| A16C A41U | 0.97 |
| C15G G51C | 0.07 |
| C15G G51U | 0.08 |
| C15G G51A | 0.13 |
| A16C A39G | 0.95 |

| Variant | self-cleavage |
| --- | --- |
| A16C A39C | 0.89 |
| A16C A39U | 0.95 |
| C15U G30C | 0.02 |
| C15U G30A | 0.02 |
| C15U G30U | 0.03 |
| A16G A7C | 0.08 |
| A16G A7G | 0.61 |
| A16G A7U | 0.13 |
| C15G U43G | 0.1 |
| C15G U43A | 0.17 |
| C15G U43C | 0.11 |
| A16C G19C | 0.13 |
| A16C G19U | 0.19 |
| A16C G19A | 0.62 |
| C15U G50A | 0.47 |
| C15U G50C | 0.23 |
| C15U G50U | 0.43 |
| C15U G35U | 0.35 |
| C15U G35C | 0.07 |
| C15U G35A | 0.59 |
| C15U C33A | 0.05 |
| C15U C33G | 0.03 |
| C15U C33U | 0.06 |
| C15G U24A | 0.07 |

| Variant | self-cleavage |
| --- | --- |
| C15G U24G | 0.02 |
| C15G U24C | 0.09 |
| A16G C14G | 0.53 |
| A16G C14A | 0.15 |
| A16G C14U | 0.64 |
| A16C U12C | 0.44 |
| A16C U12A | 0.71 |
| A16C U12G | 0.09 |
| A16G A17C | 0.91 |
| A16G A17U | 0.94 |
| A16G A17G | 0.92 |
| A16G C31U | 0.94 |
| A16G C31A | 0.03 |
| A16G C31G | 0.16 |
| C15U G45C | 0.04 |
| C15U G45A | 0.04 |
| C15U G45U | 0.03 |
| A16G C9U | 0.84 |
| A16G C9A | 0.59 |
| A16G C9G | 0.92 |
| A16C G54A | 0.86 |
| A16C G54U | 0.88 |
| A16C G54C | 0.82 |
| A16C C21A | 0.45 |

| Variant | self-cleavage |
| --- | --- |
| A16C C21U | 0.93 |
| A16C C21G | 0.08 |
| A16C G22U | 0.31 |
| A16C G22A | 0.76 |
| A16C G22C | 0.07 |
| A16G A39G | 0.9 |
| A16G A39U | 0.97 |
| A16G A39C | 1.01 |
| C15U G22U | 0.11 |
| C15U G22A | 0.17 |
| C15U G22C | 0.03 |
| A16G C52A | 0.97 |
| A16G C52G | 1 |
| A16G C52U | 0.99 |
| A16C C33G | 0.06 |
| A16C C33U | 0.55 |
| A16C C33A | 0.08 |
| A16G C11G | 0.65 |
| A16G C11A | 0.85 |
| A16G C11U | 0.95 |
| A16C G23A | 0.14 |
| A16C G23C | 0.04 |
| A16C G23U | 0.06 |
| C15U C27G | 0.06 |

| Variant | self-cleavage |
| --- | --- |
| C15U C27U | 0.08 |
| C15U C27A | 0.07 |
| A16C A17G | 0.9 |
| A16C A17C | 0.87 |
| A16C A17U | 0.98 |
| C15U C21A | 0.09 |
| C15U C21U | 0.46 |
| C15U C21G | 0.04 |
| A16G C26U | 0.93 |
| A16G C26G | 0.13 |
| A16G C26A | 0.08 |
| A16C G42C | 0.11 |
| A16C G42U | 0.52 |
| A16C G42A | 0.6 |
| C15U G42C | 0.06 |
| C15U G42A | 0.12 |
| C15U G42U | 0.06 |
| C15U G49U | 0.04 |
| C15U G49A | 0.05 |
| C15U G49C | 0.04 |
| A16C A29C | 0.05 |
| A16C A29U | 0.07 |
| A16C A29G | 0.11 |
